Measured values as given in publication PMC2805153 (Molecular cancer therapeutics, 2009).
Entries after “also recorded” stand apart in the source; their conditions may differ. Blank lines part the entries; values can stand above or below the molecule they belong to.

Experiments:
[1] = tested on: normal human mammary epithelial cells (HMEC); assay: Growth assay; type: cell-based; conditions: 72 h, read-out: growth inhibition IC50
Summary of the method: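 Primary normal mammary epithelial cells were grown in MEGM complete medium and seeded at 5,000/well. After 18–24 h they received test compound or vehicle for 72 h (DMSO ≤0.2%). ATP-based luminescence (CellTiter-Glo) measured viable cells.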

[2] = tested on: MDA-MB-231 breast tumor cells; assay: Growth assay; type: cell-based, human
Summary of the method: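 MDA-MB-231 cells went into RPMI 1640 with 1.5% FBS at 5,000/well and rested 18–24 h. Optional 1 h pretreatment with NOR-3 came next, then test compound or vehicle for 72 h (DMSO ≤0.2%). Viable cells were read as ATP luminescence (CellTiter-Glo).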

[3] = tested on: PKG (VASP phosphorylation) in MDA-MB-231 cells; assay: VASP Ser239 phosphorylation western blot; type: cell-based, human
Summary of the method: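 MDA-MB-231 cells were treated with test compound across doses and times, then lysed in Tris-acetate/Triton X-100/NaF buffer at pH 7.4. Lysate (30 μg protein) was separated by 12% SDS-PAGE and transferred to nitrocellulose, blocked in 5% BSA in TBS-0.05% Tween-20. Blots were probed for phospho-VASP Ser239 and total VASP with HRP secondaries and detected by chemiluminescence on film.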

PDE9A = PDE9A (Homo sapiens, UniProt O76083); assay: Recombinant PDE isozyme IMAP FP assay; type: biochemical; conditions: cGMP substrate; SS tested up to 200 μM
Chain of PDE9A (O76083 whole entry): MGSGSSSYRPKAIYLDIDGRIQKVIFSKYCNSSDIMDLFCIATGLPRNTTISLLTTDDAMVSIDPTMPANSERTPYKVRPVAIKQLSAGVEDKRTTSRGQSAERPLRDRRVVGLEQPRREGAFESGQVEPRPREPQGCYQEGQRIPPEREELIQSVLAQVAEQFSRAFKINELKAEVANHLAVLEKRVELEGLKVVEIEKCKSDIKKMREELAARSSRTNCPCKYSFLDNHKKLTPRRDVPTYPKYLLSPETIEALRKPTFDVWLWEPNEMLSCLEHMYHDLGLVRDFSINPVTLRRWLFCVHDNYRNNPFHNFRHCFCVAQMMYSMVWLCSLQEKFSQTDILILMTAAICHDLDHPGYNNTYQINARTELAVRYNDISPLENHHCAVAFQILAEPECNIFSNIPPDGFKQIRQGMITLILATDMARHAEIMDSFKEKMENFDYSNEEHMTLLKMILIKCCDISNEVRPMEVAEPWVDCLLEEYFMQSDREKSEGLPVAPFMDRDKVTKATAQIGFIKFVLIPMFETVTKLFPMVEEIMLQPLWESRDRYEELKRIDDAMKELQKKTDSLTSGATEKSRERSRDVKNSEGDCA

PDE7A = PDE7A (Homo sapiens, UniProt Q13946); assay: Recombinant PDE isozyme IMAP FP assay; type: biochemical; conditions: cAMP substrate; SS tested up to 200 μM
Chain of PDE7A (Q13946 whole entry): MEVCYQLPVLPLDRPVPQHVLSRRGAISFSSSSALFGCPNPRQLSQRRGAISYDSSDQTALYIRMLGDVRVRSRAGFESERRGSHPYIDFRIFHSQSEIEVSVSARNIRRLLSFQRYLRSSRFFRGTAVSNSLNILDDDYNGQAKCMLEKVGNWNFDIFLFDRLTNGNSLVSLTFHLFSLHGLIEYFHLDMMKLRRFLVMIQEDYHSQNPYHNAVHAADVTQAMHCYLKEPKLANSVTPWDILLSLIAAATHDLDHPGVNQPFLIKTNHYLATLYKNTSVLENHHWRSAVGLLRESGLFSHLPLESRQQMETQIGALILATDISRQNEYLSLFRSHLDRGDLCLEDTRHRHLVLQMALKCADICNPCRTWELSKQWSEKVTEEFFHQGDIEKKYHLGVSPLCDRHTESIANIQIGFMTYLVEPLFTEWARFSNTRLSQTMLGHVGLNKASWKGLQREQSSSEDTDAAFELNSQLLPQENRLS

HMEC [4] = assay: Intracellular cGMP assay; type: cell-based, human; conditions: 30 minutes of treatment
Summary of the method: (§1)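 Cells were seeded at 1×10^6 per 10 cm dish: HMEC in MEGM, MDA-MB-231 in RPMI 1640 with 1.5% FBS. After 48 h they were exposed to test compound or vehicle for 30 min, then lysed. Intracellular cGMP was measured by direct competitive EIA, optical density at 630 nm.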

PDE11A = PDE11A (Homo sapiens, UniProt Q9HCR9); assay: Recombinant PDE isozyme IMAP FP assay; type: biochemical; conditions: SS tested up to 200 μM
Chain of PDE11A (Q9HCR9 whole entry): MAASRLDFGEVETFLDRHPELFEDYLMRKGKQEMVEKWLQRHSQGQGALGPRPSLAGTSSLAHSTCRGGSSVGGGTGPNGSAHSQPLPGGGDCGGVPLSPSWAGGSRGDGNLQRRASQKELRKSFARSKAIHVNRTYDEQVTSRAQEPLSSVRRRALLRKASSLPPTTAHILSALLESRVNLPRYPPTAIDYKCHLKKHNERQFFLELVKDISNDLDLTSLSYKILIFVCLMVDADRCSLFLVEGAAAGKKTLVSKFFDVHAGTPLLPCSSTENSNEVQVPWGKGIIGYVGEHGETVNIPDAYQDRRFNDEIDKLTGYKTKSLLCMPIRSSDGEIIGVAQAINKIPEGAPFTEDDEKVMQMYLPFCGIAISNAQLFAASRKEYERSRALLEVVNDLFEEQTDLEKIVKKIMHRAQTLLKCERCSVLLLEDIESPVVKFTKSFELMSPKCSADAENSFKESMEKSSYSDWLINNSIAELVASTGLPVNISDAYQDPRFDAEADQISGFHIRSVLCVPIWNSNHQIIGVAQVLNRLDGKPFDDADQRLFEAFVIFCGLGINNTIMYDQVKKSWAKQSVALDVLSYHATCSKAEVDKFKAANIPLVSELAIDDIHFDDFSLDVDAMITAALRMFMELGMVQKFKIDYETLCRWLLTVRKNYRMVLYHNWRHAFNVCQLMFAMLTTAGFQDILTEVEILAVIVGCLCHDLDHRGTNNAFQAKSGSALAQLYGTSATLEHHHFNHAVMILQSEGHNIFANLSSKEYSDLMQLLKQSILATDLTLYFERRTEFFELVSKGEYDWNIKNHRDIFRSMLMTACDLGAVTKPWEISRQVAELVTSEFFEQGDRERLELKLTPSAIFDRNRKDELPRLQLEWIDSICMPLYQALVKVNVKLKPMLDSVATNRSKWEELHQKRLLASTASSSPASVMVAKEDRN

PDE8A = PDE8A (Homo sapiens, UniProt O60658); assay: Recombinant PDE isozyme IMAP FP assay; type: biochemical; conditions: cAMP substrate; SS tested up to 200 μM
Chain of PDE8A (O60658 whole entry): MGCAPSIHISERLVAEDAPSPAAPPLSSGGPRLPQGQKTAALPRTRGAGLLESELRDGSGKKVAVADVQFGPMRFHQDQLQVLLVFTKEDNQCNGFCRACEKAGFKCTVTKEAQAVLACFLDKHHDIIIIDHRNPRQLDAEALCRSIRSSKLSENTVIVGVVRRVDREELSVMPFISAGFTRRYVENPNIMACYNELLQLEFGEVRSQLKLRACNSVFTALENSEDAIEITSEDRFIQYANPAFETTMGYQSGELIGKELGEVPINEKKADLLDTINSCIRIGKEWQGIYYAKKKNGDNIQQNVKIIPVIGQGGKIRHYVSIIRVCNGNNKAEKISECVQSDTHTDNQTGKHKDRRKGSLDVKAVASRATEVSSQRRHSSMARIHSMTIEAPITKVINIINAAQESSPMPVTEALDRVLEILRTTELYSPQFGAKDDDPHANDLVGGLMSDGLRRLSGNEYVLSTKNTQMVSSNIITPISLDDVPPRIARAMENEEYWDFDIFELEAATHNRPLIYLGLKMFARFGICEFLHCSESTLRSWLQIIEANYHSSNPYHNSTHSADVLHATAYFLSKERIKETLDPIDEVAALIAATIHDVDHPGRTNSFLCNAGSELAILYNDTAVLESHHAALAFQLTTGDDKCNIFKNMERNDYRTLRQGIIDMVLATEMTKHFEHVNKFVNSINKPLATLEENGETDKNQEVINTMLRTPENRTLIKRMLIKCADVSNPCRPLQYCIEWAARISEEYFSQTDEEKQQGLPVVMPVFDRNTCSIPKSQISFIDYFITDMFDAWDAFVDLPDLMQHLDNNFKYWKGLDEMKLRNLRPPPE

PDE4A = PDE4A (Homo sapiens, UniProt P27815); assay: Recombinant PDE isozyme IMAP FP assay; type: biochemical; conditions: cAMP substrate; SS tested up to 200 μM
Chain of PDE4A (P27815 whole entry): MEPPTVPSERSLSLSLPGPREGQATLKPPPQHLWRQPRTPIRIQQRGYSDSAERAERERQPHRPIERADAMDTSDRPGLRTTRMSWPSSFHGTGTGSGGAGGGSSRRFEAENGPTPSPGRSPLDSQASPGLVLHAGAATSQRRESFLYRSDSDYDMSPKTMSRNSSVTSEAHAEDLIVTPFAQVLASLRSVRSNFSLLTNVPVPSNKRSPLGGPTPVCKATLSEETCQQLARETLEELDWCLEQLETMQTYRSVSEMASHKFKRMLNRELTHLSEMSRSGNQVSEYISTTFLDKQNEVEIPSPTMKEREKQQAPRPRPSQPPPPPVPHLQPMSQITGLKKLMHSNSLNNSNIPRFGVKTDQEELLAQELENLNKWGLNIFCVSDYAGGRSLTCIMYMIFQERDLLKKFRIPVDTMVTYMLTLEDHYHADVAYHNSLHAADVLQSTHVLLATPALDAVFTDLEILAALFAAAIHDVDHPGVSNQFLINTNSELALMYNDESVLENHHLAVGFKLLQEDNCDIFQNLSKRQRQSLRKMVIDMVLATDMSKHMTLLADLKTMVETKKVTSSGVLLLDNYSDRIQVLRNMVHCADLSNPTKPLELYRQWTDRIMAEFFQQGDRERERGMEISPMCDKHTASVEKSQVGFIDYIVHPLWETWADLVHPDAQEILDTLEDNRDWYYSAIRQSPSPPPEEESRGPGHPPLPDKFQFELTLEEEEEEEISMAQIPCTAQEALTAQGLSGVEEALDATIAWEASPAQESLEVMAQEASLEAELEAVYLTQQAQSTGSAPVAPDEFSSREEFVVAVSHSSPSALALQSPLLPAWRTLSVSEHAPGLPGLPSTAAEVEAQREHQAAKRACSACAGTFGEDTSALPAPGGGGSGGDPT

PDE6C = PDE6C (Homo sapiens, UniProt P51160); assay: Recombinant PDE isozyme IMAP FP assay; type: biochemical; conditions: cGMP substrate; SS tested up to 200 μM
[5] = tested on: SK-BR-3 breast tumor cells; assay: Growth assay; type: cell-based; conditions: Homo sapiens, SK-BR-3, 72 h, read-out: growth inhibition IC50
Summary of the method: (§2)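 SK-BR-3 and MDA-MB-231 cells were grown in RPMI 1640 with 1.5% FBS at 37°C and 5% CO2, seeded at 5,000/well, and rested 18–24 h. Test compound or vehicle was added for 72 h (DMSO ≤0.2%). CellTiter-Glo ATP luminescence gave viable cells.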

breast tumor cells [6] = assay: Cell cycle distribution; type: cell-based, human; conditions: conditions of the growth assays, data not shown
PDE10A = PDE10A (Homo sapiens, UniProt Q9Y233); assay: Recombinant PDE isozyme IMAP FP assay; type: biochemical; conditions: SS tested up to 200 μM
Chain of PDE10A (Q9Y233 290-1055 limits assumed): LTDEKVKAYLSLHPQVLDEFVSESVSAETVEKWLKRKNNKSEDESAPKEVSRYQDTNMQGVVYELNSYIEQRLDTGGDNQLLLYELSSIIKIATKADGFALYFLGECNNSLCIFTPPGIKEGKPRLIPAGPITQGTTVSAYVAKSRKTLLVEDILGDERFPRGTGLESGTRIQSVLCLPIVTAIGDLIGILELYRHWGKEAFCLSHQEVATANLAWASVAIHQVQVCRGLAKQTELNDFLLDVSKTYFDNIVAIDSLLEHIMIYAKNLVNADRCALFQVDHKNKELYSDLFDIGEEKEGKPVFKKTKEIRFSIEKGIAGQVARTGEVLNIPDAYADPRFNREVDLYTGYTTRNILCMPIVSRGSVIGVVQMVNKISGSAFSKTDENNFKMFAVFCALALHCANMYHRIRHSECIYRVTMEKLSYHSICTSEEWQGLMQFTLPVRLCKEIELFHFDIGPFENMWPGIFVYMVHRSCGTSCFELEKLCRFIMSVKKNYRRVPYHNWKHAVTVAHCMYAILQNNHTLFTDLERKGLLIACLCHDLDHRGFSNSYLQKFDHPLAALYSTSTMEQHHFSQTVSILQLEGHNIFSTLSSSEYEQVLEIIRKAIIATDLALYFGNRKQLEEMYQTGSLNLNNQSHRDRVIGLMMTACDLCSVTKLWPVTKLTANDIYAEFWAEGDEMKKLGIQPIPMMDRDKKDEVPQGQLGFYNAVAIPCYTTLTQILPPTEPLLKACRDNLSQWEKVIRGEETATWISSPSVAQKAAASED

breast tumor cells [7] = assay: TUNEL labeling; type: cell-based, human; conditions: data not shown
[8] = tested on: PDE activity in SK-BR-3 and MDA-MB-231 cell lysates; assay: IMAP FP PDE assay in tumor cell lysates; type: biochemical, human; conditions: for inhibition of cGMP hydrolysis: tumor cell lysates, TAMRA-cGMP substrate
[9] = tested on: PDE activity in HMEC lysates; assay: IMAP FP PDE assay in HMEC lysates; type: biochemical, human
Summary of the method: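 HMEC were lysed in ice-cold buffer (20mM Tris-acetate, 5mM Mg acetate, 1mM EGTA, 0.8% Triton X-100, 50mM NaF, protease inhibitors, pH 7.4) and cleared at 10,000g, 10 min, 4°C. Lysate at 0.25 mg/mL was preincubated with test compound 30 min at 30°C. Substrate was 25 nM each Fl-cAMP and TAMRA-cGMP, run 90 min at 30°C. Reactions were stopped with IMAP binding reagent and read by FP (DMSO ≤2%). IC50 came from 10 concentrations, ≥2 replicates.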

COX-1 = conditions: read-out: IC50 to inhibit COX-1; cited from earlier work
[10] = tested on: MDA-MB-231, SKBR3, and ZR75-1 cells; assay: Caspase3/7 Glo apoptosis assay; type: cell-based, human; conditions: 100 μM, 5 hours
Summary of the method: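 MDA-MB-231 and SK-BR-3 cells were kept in RPMI 1640 with 10% FBS, with serum cut to 1.5% FBS for the assay, at 37°C and 5% CO2. Cells were seeded at 10,000/well, rested 18–24 h, then given test compound or vehicle (DMSO ≤0.2%). Caspase 3/7 activation was read as luminescence from Caspase3/7 Glo substrate cleavage.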

[11] = tested on: ZR75-1 breast tumor cells; assay: Growth assay; type: cell-based; conditions: Homo sapiens, ZR-75-1, 72 h, read-out: growth inhibition IC50
Summary of the method: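 Cells seeded at 5,000/well were rested 18–24 h, then treated with test compound or vehicle for 72 h (DMSO ≤0.2%). Growth was scored as viable-cell ATP luminescence (CellTiter-Glo) against vehicle.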

HMEC [12] = assay: Caspase3/7 Glo apoptosis assay; type: cell-based, human; conditions: 5 hours, staurosporine 1μM positive control
Summary of the method: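 HMEC grown in MEGM complete medium were seeded at 10,000 cells/well and left 18–24 h. They were then exposed to test compound or vehicle (DMSO ≤0.2%), with 1μM staurosporine as positive control. Apoptosis was read as Caspase3/7 Glo luminescence from cleavage of a caspase 3/7 substrate.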

MDA-MB-231 cells = assay: Intracellular cGMP assay; type: cell-based, human
Summary of the method: as §1

human breast tumor cells = assay: Growth assay, breast tumor cells in general; type: cell-based; conditions: SK-BR-3 and MDA-MB-231 breast tumor cells, 72 hours of treatment
Summary of the method: as §2

PDE5A = PDE5A (Homo sapiens, UniProt O76074); assay: Recombinant PDE isozyme IMAP FP assay; type: biochemical
Summary of the method: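 Commercial recombinant PDE isozyme at 0.25 mg/mL, preincubated with test compound 30 min at 30°C. Substrate mix of 25 nM each fluorescein-cAMP and TAMRA-cGMP then added for 90 min at 30°C, with cAMP and cGMP hydrolysis read together. Binding reagent stops reaction; IMAP fluorescence polarization read. DMSO ≤2%. IC50 from 10 concentrations, ≥2 replicates each, versus vehicle, four-parameter logistic fit; experiments repeated at least twice.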

[13] = MDA-MB-231, 30 minutes of treatment
[14] = breast tumor cells, line not given

SMILES: CSc1ccc(/C=C2/C(C)=C(CC(=O)O)c3cc(F)ccc32)cc1 [SS, sulindac sulfide]
IC50 [1]: 163 µM
change of growth inhibition IC50 after pre-treatment with GC activator NOR-3 ([2]; 1 hour pretreatment with NOR-3, 72 hours of SS treatment): significant reduction in the IC50 value
VASP phosphorylation at serine 239 (p-VASP levels) ([3]; MDA-MB-231, dose- and time-dependent): increased the levels of phosphorylated VASP
IC50, cGMP hydrolysis by PDE9A (PDE9A): Inactive
IC50, cAMP hydrolysis by PDE7A (PDE7A): Inactive
increase of intracellular cGMP levels (HMEC [4]): failed to induce cGMP levels
IC50, cAMP hydrolysis by PDE11A (PDE11A; cAMP substrate): Inactive
IC50, cGMP hydrolysis by PDE11A (PDE11A; cGMP substrate): Inactive
IC50, cAMP hydrolysis by PDE8A (PDE8A): Inactive
IC50, cAMP hydrolysis by PDE4A (PDE4A): Inactive
IC50, cGMP hydrolysis by PDE6C (PDE6C): Inactive
IC50 [5]: 59 µM
effect on cell cycle distribution (breast tumor cells [6]): did not have a significant effect
IC50, cAMP hydrolysis by PDE10A (PDE10A; cAMP substrate): Inactive
IC50, cGMP hydrolysis by PDE10A (PDE10A; cGMP substrate): Inactive
TUNEL labeling (breast tumor cells [7]): increased TUNEL labeling
inhibition of cAMP hydrolysis ([8]; breast tumor cell lysates, Fl-cAMP substrate): did not significantly affect
inhibition of cGMP hydrolysis [8]: inhibited cGMP hydrolysis
inhibition of cAMP hydrolysis [9]: did not affect
inhibition of cGMP hydrolysis [9]: did not affect
IC50 [11]: 76 µM
activation of caspases 3 and 7 (HMEC [12]): resistant

SMILES: CC/C(=C\C(=N/O)C(N)=O)C(C)[N+](=O)[O-] (racemic) [NOR-3, (±)-(E)-Ethyl-2-((E)-hydroxyimino)-5-nitro-3-hexenamide]
tumor cell growth inhibitory activity (human breast tumor cells): inhibited the growth

IC50 (PDE5A): 14.3 µM
SMILES: Clc1cccc(Nc2nnc(-c3ccccc3)c3ccccc23)c1 [MY5445, 1-(3-chloroanilino)-4-phenylphthalazine]
tumor cell growth inhibitory activity (human breast tumor cells): inhibited breast tumor cell growth

SMILES: CC(C)Cn1c(=O)n(C)c(=O)c2[nH]cnc21 [IBMX, 3-Isobutyl-1-methylxanthine]
tumor cell growth inhibitory activity (human breast tumor cells): none were found to be active

SMILES: CCCc1nn(C)c2c(=O)[nH]c(-c3cc(S(=O)(=O)N4CCN(C)CC4)ccc3OCC)nc12 [sildenafil]
PKG activation [3, 14]: unable to significantly increase intracellular cGMP levels or activate PKG
inhibition of cGMP hydrolysis [8]: inhibit the majority of cGMP PDE activity
increase of intracellular cGMP levels (MDA-MB-231 cells; [14]): unable to significantly increase intracellular cGMP levels
tumor cell growth inhibitory activity (human breast tumor cells): none were found to be active; also recorded: unable to inhibit breast tumor cell growth

SMILES: Cc1[nH]c(=O)c(C#N)cc1-c1ccncc1 [milrinone]
tumor cell growth inhibitory activity (human breast tumor cells): none were found to be active

SMILES: COCc1nc2c([nH]1)c(=O)n(C)c(=O)n2CC(C)C [8-methoxymethyl-IBMX]
tumor cell growth inhibitory activity (human breast tumor cells): none were found to be active

SMILES: CCCOc1ccccc1-c1nc2nn[nH]c2c(=O)[nH]1 [zaprinast]
tumor cell growth inhibitory activity (human breast tumor cells): none were found to be active

SMILES: C=C[C@@]1(C)CC(=O)[C@]2(O)[C@@]3(C)[C@@H](O)CCC(C)(C)[C@@H]3[C@H](O)[C@H](OC(C)=O)[C@@]2(C)O1 [forskolin]
tumor cell growth inhibitory activity (human breast tumor cells): no significant growth inhibitory activity

SMILES: O=C1C(Nc2ccccc2)=CC(=O)c2ncccc21 [LY83583]
effect on sensitivity to growth inhibition by doxorubicin ([2]; MDA-MB-231, control experiment, data not shown): ineffective

SMILES: CN[C@@H]1C[C@H]2O[C@@](C)([C@@H]1OC)n1c3ccccc3c3c4c(c5c6ccccc6n2c5c31)C(=O)NC4 [staurosporine]
activation of caspases 3 and 7 (HMEC [12]): increased caspase activity

SMILES: COc1cc2c(cc1OC)-c1c/c(=N\c3c(C)cc(C)cc3C)n(C)c(=O)n1CC2 [Trequinsin, trequinsin]
tumor cell growth inhibitory activity (human breast tumor cells): inhibited breast tumor cell growth

SMILES: OCCN(CCO)c1nc(N2CCCCC2)c2nc(N(CCO)CCO)nc(N3CCCCC3)c2n1 [dipyridamole]
tumor cell growth inhibitory activity (human breast tumor cells): none were found to be active

SMILES: CCCCCC[C@@H]([C@@H](C)O)n1cnc2c(N)ncnc21 (racemic) [EHNA]
tumor cell growth inhibitory activity (human breast tumor cells): none were found to be active

SMILES: COc1ccc(C2CNC(=O)C2)cc1OC1CCCC1 (centres unmarked) [rolipram]
tumor cell growth inhibitory activity (human breast tumor cells): none were found to be active
